In ChEMBL document CHEMBL5252671, “Design, synthesis and evaluation of the anti-breast cancer activity of 1,3-oxazolo[4,5-d]pyrimidine and 1,3-oxazolo[5,4-d]pyrimidine derivatives” (2023):

Tests used:
Format in all cases: functional
Hs-578T [1] = assay: Anticancer activity against human Hs-578T cells measured at 48 hrs
Method in brief: (§1)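 NCI DTP five-dose screen on the breast subpanel: compound at 0.01, 0.1, 1, 10 and 100 μM for 48 h. Cell density read by sulforhodamine B (protein content). GI50, TGI and LC50 were derived from the T, T0 and C optical densities using the NCI formulas.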

T47D [2] = assay: Antiproliferative activity against human T47D cells assessed as inhibition of cell growth at 1 X 10^-5 M measured for 48 hrs by sulforhodamine B assay relative to control; settings: dose 1 10^-5M
Method in brief: (§2)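 NCI one-dose screen. Cells were seeded at 5000-40000/well in RPMI 1640 with 5% FBS and 2 mM L-glutamine and preincubated 24 h at 37 °C in 5% CO2. Compound was added at 10⁻⁵ M for 48 h. Cells were then fixed with 10% TCA, stained with sulforhodamine B, washed with 1% acetic acid, solubilized in 10 mM Tris and read as OD at 510 nm.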

BT-549 [3] = assay: Anticancer activity against human BT-549 cells measured at 48 hrs; method in brief: as §1
Hs-578T [4] = assay: Antiproliferative activity against human Hs-578T cells assessed as inhibition of cell growth at 1 X 10^-5 M measured for 48 hrs by sulforhodamine B assay relative to control; settings: dose 1 10^-5M; method in brief: as §2
MDA-MB-231 [5] = assay: Anticancer activity against human MDA-MB-231 cells measured at 48 hrs; method in brief: as §1
MDA-MB-468 [6] = assay: Antiproliferative activity against human MDA-MB-468 cells assessed as inhibition of cell growth at 1 X 10^-5 M measured for 48 hrs by sulforhodamine B assay relative to control; settings: MDA-MB-468, 48 h, dose 1 10^-5M; method in brief: as §2
MDA-MB-468 [7] = assay: Anticancer activity against human MDA-MB-468 cells measured at 48 hrs; method in brief: as §1
BT-549 [8] = assay: Antiproliferative activity against human BT-549 cells assessed as inhibition of cell growth at 1 X 10^-5 M measured for 48 hrs by sulforhodamine B assay relative to control; settings: BT-549, 48 h, dose 1 10^-5M; method in brief: as §2
MCF7 [9] = assay: Antiproliferative activity against human MCF7 cells assessed as inhibition of cell growth at 1 X 10^-5 M measured for 48 hrs by sulforhodamine B assay relative to control; settings: MCF7, 48 h, dose 1 10^-5M; method in brief: as §2
T47D [10] = assay: Anticancer activity against human T47D cells measured at 48 hrs; settings: for CC50: read-out: LC50 (the source's name); method in brief: as §1
MCF7 [11] = assay: Anticancer activity against human MCF7 cells measured at 48 hrs; method in brief: as §1
MDA-MB-231 [12] = assay: Antiproliferative activity against human MDA-MB-231 cells assessed as inhibition of cell growth at 1 X 10^-5 M measured for 48 hrs by sulforhodamine B assay relative to control; settings: MDA-MB-231, 48 h, dose 1 10^-5M; method in brief: as §2

Row | Structure (SMILES) | GI50 (Hs-578T [1]) | LC50 (50% lethal concentration) (Hs-578T [1]) | TGI (Hs-578T [1]) | inhibition at 10 µM (T47D [2]) | GI50 (BT-549 [3]) | TGI (BT-549 [3]) | inhibition at 10 µM (Hs-578T [4]) | GI50 (MDA-MB-231 [5]) | LC50 (concentration killing 50% of starting cells) (MDA-MB-231 [5]) | TGI (MDA-MB-231 [5]) | inhibition at 10 µM (MDA-MB-468 [6]) | GI50 (MDA-MB-468 [7]) | TGI (MDA-MB-468 [7]) | inhibition at 10 µM (BT-549 [8]) | inhibition at 10 µM (MCF7 [9]) | GI50 (T47D [10]) | TGI (T47D [10]) | GI50 (MCF7 [11]) | LC50 (concentration giving 50% net cell kill) (MCF7 [11]) | TGI (MCF7 [11]) | further results
1 | Cc1ccc(-c2nc3nc(-c4ccc(Br)cc4)nc(N4CCCNCC4)c3o2)cc1 | 17200 nM | 80.2 µM | 37.1 µM | 108% | 16000 nM | 34.6 µM | 130% | 1930 nM | 8.5 µM | 4.05 µM | 165% | 3980 nM | 15.9 µM | 1% | 176% | 3060 nM | 13.9 µM | 1780 nM | 6.91 µM | 3.51 µM | LC50 (concentration giving 50% net cell kill) (BT-549 [3]): 75 µM; LC50 (concentration giving 50% net cell kill) (MDA-MB-468 [7]): 52.5 µM; CC50 (T47D [10]): 65.5 µM; inhibition at 10 µM (MDA-MB-231 [12]): 157%
2 | Cc1ccc(-c2nc(N3CCNCC3)c3oc(-c4ccc(C)cc4)nc3n2)cc1 | 2270 nM | > 100 µM | 5.83 µM | 63% | 1710 nM | 3.32 µM | 1% | 1740 nM | 6.81 µM | 3.44 µM | 133% | 2130 nM | 4.77 µM | 17% | 173% | 11400 nM | 37.4 µM | 1720 nM | 7.86 µM | 3.68 µM | LC50 (concentration giving 50% net cell kill) (BT-549 [3]): 6.48 µM; LC50 (concentration giving 50% net cell kill) (MDA-MB-468 [7]): 13.5 µM; CC50 (T47D [10]): > 100 µM; inhibition at 10 µM (MDA-MB-231 [12]): 172%
3 | c1ccc(-c2nc(N3CCCNCC3)c3nc(-c4ccccc4)oc3n2)cc1 | 1860 nM | 8.34 µM | 3.94 µM | 53% | 1780 nM | 3.29 µM | 16% | 1720 nM | 5.99 µM | 3.21 µM | 153% | 1720 nM | 3.37 µM | 5% | 167% | 1780 nM | 3.64 µM | 1670 nM | 6.67 µM | 3.34 µM | LC50 (concentration giving 50% net cell kill) (MDA-MB-468 [7]): 6.57 µM; CC50 (T47D [10]): 7.42 µM; inhibition at 10 µM (MDA-MB-231 [12]): 103%
4 | c1ccc(-c2nc(N3CCNCC3)c3nc(-c4ccccc4)oc3n2)cc1 | 1870 nM | 9.05 µM | 4.11 µM | 157% | 1670 nM | 3.24 µM | 11% | 1670 nM | 6.13 µM | 3.2 µM | 137% | 1930 nM | 3.66 µM | 3% | 169% | 1940 nM | 4.19 µM | 1700 nM | 7.54 µM | 3.58 µM | LC50 (concentration giving 50% net cell kill) (BT-549 [3]): 6.27 µM; LC50 (concentration giving 50% net cell kill) (MDA-MB-468 [7]): 6.94 µM; inhibition at 10 µM (MDA-MB-231 [12]): 181%
5 | Cc1ccc(-c2nc3nc(-c4ccc(F)cc4)nc(N4CCCNCC4)c3o2)cc1 | 1780 nM | 7.63 µM | 3.69 µM | 164% | 1660 nM | 3.37 µM | 176% | 1630 nM | 5.91 µM | 3.11 µM | 176% | 1580 nM | 3.18 µM | 177% | 172% | 1850 nM | 3.94 µM | 1230 nM | 7.14 µM | 2.96 µM | LC50 (concentration giving 50% net cell kill) (BT-549 [3]): 6.85 µM; LC50 (concentration giving 50% net cell kill) (MDA-MB-468 [7]): 6.41 µM; inhibition at 10 µM (MDA-MB-231 [12]): 185%
6 | Cc1ccc(-c2nc3nc(-c4ccccc4)nc(N4CCCNCC4)c3o2)cc1 | 1830 nM | 8.85 µM | 4.02 µM | 145% | 1630 nM | 3.19 µM | 118% | 1810 nM | 6.1 µM | 3.32 µM | 168% | 1590 nM | 3.35 µM | 72% | 178% | 1720 nM | 3.5 µM | 1480 nM | 8.29 µM | 3.5 µM | LC50 (concentration giving 50% net cell kill) (BT-549 [3]): 6.25 µM; LC50 (concentration giving 50% net cell kill) (MDA-MB-468 [7]): 7.04 µM; CC50 (T47D [10]): 7.1 µM; inhibition at 10 µM (MDA-MB-231 [12]): 187%
7 | Cc1ccc(-c2nc(N3CCCNCC3)c3oc(-c4ccc(C)cc4)nc3n2)cc1 | 12600 nM | 80.9 µM | 31.9 µM | 146% | 16300 nM | 35 µM | 0% | 1690 nM | 5.73 µM | 3.11 µM | 95% | 1960 nM | 4.39 µM | 10% | 165% | 1940 nM | 4.17 µM | 1850 nM | 8.14 µM | 3.88 µM | LC50 (concentration giving 50% net cell kill) (BT-549 [3]): 75.2 µM; CC50 (T47D [10]): 8.96 µM; inhibition at 10 µM (MDA-MB-231 [12]): 179%
8 | Cc1ccc(-c2nc(N3CCNCC3)c3oc(-c4ccccc4)nc3n2)cc1 | 2530 nM | > 100 µM | 7.69 µM | 158% | 13800 nM | 31.6 µM | 72% | 1620 nM | 5.77 µM | 3.06 µM | 131% | 1810 nM | 3.8 µM | 15% | 175% | 1810 nM | 3.83 µM | 1850 nM | 7.6 µM | 3.75 µM | LC50 (concentration giving 50% net cell kill) (BT-549 [3]): 72.7 µM; LC50 (concentration giving 50% net cell kill) (MDA-MB-468 [7]): 7.98 µM; CC50 (T47D [10]): 8.07 µM; inhibition at 10 µM (MDA-MB-231 [12]): 179%
